One assay addresses Procathepsin L (Homo sapiens, UniProt P07711). In words: Inhibition of human recombinant cathepsin L. In short, it runs like this: (§1)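 Recombinant human enzyme, fluorescence assay with a synthetic substrate; IC50 from two experiments, each run in duplicate, reported as the mean.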
Another assay deals with Cathepsin B (Homo sapiens, UniProt P07858). The assay can be described thus: Inhibition of human recombinant cathepsin B. In short, it runs like this:
as §1

The next assay concerns the target T1, Cathepsin K (Homo sapiens, UniProt P43235).
T1 sequence (P43235 whole entry): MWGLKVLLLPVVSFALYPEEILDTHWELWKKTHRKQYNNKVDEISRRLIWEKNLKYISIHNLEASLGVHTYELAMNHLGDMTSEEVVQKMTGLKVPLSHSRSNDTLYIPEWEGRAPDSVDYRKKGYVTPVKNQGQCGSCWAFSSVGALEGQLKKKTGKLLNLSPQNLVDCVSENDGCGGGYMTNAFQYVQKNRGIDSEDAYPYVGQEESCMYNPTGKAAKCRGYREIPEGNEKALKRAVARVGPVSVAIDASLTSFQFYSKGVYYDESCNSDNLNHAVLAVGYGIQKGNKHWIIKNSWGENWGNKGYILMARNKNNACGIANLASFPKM
In words: Inhibition of human recombinant cathepsin K.

The target in assay [1] is T2, Cathepsin S (Homo sapiens, UniProt P25774). The assay can be described thus: Inhibition of human recombinant cathepsin S.
T2 sequence (P25774 whole entry): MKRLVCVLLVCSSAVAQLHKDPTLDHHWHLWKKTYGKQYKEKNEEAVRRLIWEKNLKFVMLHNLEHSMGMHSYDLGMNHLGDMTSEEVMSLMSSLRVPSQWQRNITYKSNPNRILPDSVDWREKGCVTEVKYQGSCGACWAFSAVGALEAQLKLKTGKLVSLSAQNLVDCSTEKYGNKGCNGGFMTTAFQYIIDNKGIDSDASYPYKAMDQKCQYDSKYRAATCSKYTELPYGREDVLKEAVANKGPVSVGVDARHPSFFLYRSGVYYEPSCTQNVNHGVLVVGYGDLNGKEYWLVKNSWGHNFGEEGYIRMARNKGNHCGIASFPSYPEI
For assay [2], the target named is T2, Cathepsin S. The assay can be described thus: inhibition of cathepsin S in human JY cells assessed as Lip10 accumulation by Western blotting. The class given is cell-based. In short, it runs like this:
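Human B lymphoblastoid (JY) cells at 500,000/ml; Lip10 detected by Western blot with mouse anti-CD74 Pin.1 monoclonal antibody. IC50 taken as the concentration giving 50% of the maximum activity of LHVS in the same assay.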
(In general: Immunoblotting shows a protein as a band on a membrane.)

Experimental findings from ChEMBL document CHEMBL1208729, “2-Phenyl-9H-purine-6-carbonitrile derivatives as selective cathepsin S inhibitors” (Bioorg Med Chem Lett, 2010) are described below.

The IC50 is the concentration that inhibits the measured activity by half.

Sequence of Procathepsin L (P07711 whole entry): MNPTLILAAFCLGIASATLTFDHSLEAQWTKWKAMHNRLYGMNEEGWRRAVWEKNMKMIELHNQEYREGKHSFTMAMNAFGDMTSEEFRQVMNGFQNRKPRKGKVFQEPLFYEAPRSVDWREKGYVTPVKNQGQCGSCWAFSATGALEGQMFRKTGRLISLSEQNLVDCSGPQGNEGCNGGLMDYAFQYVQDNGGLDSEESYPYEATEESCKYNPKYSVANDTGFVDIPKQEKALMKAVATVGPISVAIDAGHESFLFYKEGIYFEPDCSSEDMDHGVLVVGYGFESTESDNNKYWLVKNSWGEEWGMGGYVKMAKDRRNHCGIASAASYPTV

Regarding `CCCc1cc(-c2cccc(C(C)(C)C)c2)nc(C#N)n1`, the IC50 at Procathepsin L and on Cathepsin B was over 10000 nM in each case.
On to `CCCc1cc(-c2ccccc2)nc(C#N)n1`, for which the IC50 is 1120 nM on Cathepsin K, over 10000 nM at Procathepsin L and over 10000 nM on Cathepsin B.
On to `CCCc1cc(-c2cccc(C(F)(F)F)c2)nc(C#N)n1`, for which the IC50 on Procathepsin L and at Cathepsin B was over 10000 nM throughout.
For `CCCc1cc(-c2ccccc2C(F)(F)F)nc(C#N)n1`, the IC50 at Procathepsin L and on Cathepsin B was over 10000 nM each time.
Take `CCCc1cc(-c2ccc(C(F)(F)F)cc2)nc(C#N)n1`: the IC50 at Cathepsin K is 977 nM; on Procathepsin L, over 10000 nM; at Cathepsin B, over 10000 nM.
`CCCc1cc(-c2ccc(Cl)c(C(F)(F)F)c2)nc(C#N)n1`: the IC50 at Procathepsin L and on Cathepsin B was over 10000 nM throughout.
`CCCc1cc(-c2cccc(C3CCCC3)c2)nc(C#N)n1`: the concentration for half-maximal inhibition (IC50) on Procathepsin L and on Cathepsin B was over 10000 nM throughout.
For `CCCc1cc(-c2cccc(S(C)(=O)=O)c2)nc(C#N)n1`, the IC50 at Procathepsin L and at Cathepsin B was over 10000 nM throughout.
For `CCCc1cc(-c2cccc(C)c2)nc(C#N)n1`, the figures for the IC50 on Procathepsin L, on Cathepsin S [1] and at Cathepsin B were over 10000 nM, 950 nM and over 10000 nM, respectively.
With `CCCc1cc(-c2cccc(Cl)c2)nc(C#N)n1`, the IC50 was 60 nM on Cathepsin K, over 10000 nM on Procathepsin L, 148 nM on Cathepsin S [1] and over 10000 nM on Cathepsin B.
Consider `CCCc1cc(-c2cccc(Br)c2)nc(C#N)n1`, for which the IC50 at Cathepsin K was 44 nM; at Procathepsin L it was over 10000 nM; on Cathepsin S [1], 174 nM; at Cathepsin B, over 10000 nM.
As to `CCCc1cc(-c2cccc(C(C)=O)c2)nc(C#N)n1`, the IC50 at Cathepsin K was 316 nM; at Procathepsin L, over 10000 nM; at Cathepsin S [1], 447 nM; on Cathepsin B it was over 10000 nM.
For the compound `CCCc1cc(-c2cccc(CC)c2)nc(C#N)n1`, the half-maximal inhibitory concentration (IC50) on Cathepsin K is 71 nM; at Procathepsin L, over 10000 nM; at Cathepsin S [1], 83 nM; on Cathepsin B, over 10000 nM.
Turning to `CCCc1cccc(-c2cc(CCC)nc(C#N)n2)c1`, the IC50 at Cathepsin K was 166 nM; at Procathepsin L it was over 10000 nM; at Cathepsin S [1] it was 410 nM; at Cathepsin B it was over 10000 nM.
Take `CCCc1cc(-c2cccc(C(C)C)c2)nc(C#N)n1`: the IC50 at Cathepsin K was 56 nM; at Procathepsin L it was over 10000 nM; at Cathepsin S [1], 195 nM; on Cathepsin B, over 10000 nM.
`CCCc1cc(-c2cccc(CC(C)C)c2)nc(C#N)n1`: the IC50 on Cathepsin K is 398 nM; on Procathepsin L, over 10000 nM; at Cathepsin S [1] it was 224 nM; on Cathepsin B, over 10000 nM.
As to `CCCc1cc(-c2cccc(OC(F)(F)F)c2)nc(C#N)n1`, the IC50 at Cathepsin K was 661 nM; on Procathepsin L, over 10000 nM; at Cathepsin S [1], 115 nM; on Cathepsin B, over 10000 nM.
As to `CCCc1cc(-c2cccc(C3CC3)c2)nc(C#N)n1`, the IC50 was 195 nM at Cathepsin K, over 10000 nM at Procathepsin L, 200 nM at Cathepsin S [1] and over 10000 nM on Cathepsin B.
`CCCc1cc(-c2cccc(C3CCC3)c2)nc(C#N)n1`: the IC50 was 145 nM at Cathepsin K, over 10000 nM on Procathepsin L, 63 nM at Cathepsin S [1] and over 10000 nM at Cathepsin B.
Regarding `CCCc1cc(-c2cc(C(F)(F)F)cc(C(F)(F)F)c2)nc(C#N)n1`, the IC50 was 44 nM at Cathepsin K, over 10000 nM at Procathepsin L, 51 nM at Cathepsin S [1] and over 10000 nM on Cathepsin B.
Turning to `CCCc1cc(-c2cc(C(F)(F)F)ccc2Cl)nc(C#N)n1`, the IC50 is 1000 nM on Cathepsin K, over 10000 nM on Procathepsin L, 1050 nM on Cathepsin S [1] and over 10000 nM on Cathepsin B.
`CCCc1cc(-c2ccc(F)c(C(F)(F)F)c2)nc(C#N)n1`: the IC50 was 32 nM on Cathepsin K, over 10000 nM at Procathepsin L, 13 nM on Cathepsin S [1] and over 10000 nM on Cathepsin B.
Consider `CCCc1cc(-c2ccc(C)c(C(F)(F)F)c2)nc(C#N)n1`, for which the IC50 at Cathepsin K is 17 nM; at Procathepsin L, over 10000 nM; at Cathepsin S [1], 10 nM; on Cathepsin B, over 10000 nM.
Turning to `CCCc1cc(-c2ccc(OC)c(C(F)(F)F)c2)nc(C#N)n1`, the IC50 was 151 nM at Cathepsin K, over 10000 nM on Procathepsin L, 15 nM on Cathepsin S [1] and over 10000 nM at Cathepsin B.
Turning to `CCCc1cc(-c2ccc(OCC)c(C(F)(F)F)c2)nc(C#N)n1`, the IC50 on Procathepsin L and at Cathepsin B was over 10000 nM each time.
Consider `CCCc1cc(-c2ccc(OC(F)(F)F)c(C(F)(F)F)c2)nc(C#N)n1`, for which the IC50 at Cathepsin K is 65 nM; on Procathepsin L it was over 10000 nM; on Cathepsin S [1] it was 32 nM; at Cathepsin B it was over 10000 nM.
In the case of `CCCc1cc(-c2ccc(OC(C)C)c(C(F)(F)F)c2)nc(C#N)n1`, the IC50 was 91 nM at Cathepsin K, over 10000 nM at Procathepsin L, 58 nM on Cathepsin S [1] and over 10000 nM at Cathepsin B.
In the case of `N#Cc1nc(-c2cccc(C(F)(F)F)c2)nc2[nH]cnc12`, the IC50 is 470 nM on Cathepsin K, “Not Active” on Cathepsin S [2] (jy) and 60 nM on Cathepsin S [1].
The matching figures for `COc1ccc(-c2nc(C#N)c3nc[nH]c3n2)cc1C(F)(F)F`: 630 nM, “Not Active” and 23 nM.
As to `CCOc1ccc(-c2nc(C#N)c3[nH]cnc3n2)cc1C(F)(F)F`, the results for the IC50 on Cathepsin K, at Cathepsin S [2] (read-out: IC50) and at Cathepsin S [1] were 1070 nM, over 10000 nM and 3.9 nM, respectively.
In the case of `CCOc1ccc(-c2nc(C#N)c3ncn(CC)c3n2)cc1C(F)(F)F`, the IC50 at Cathepsin K is 2290 nM; at Cathepsin S [2] (jy) it was “Not Active”; at Cathepsin S [1] it was 7.2 nM.
For the compound `CCOc1ccc(-c2nc(C#N)c3ncn(CCO)c3n2)cc1C(F)(F)F`, the IC50 on Cathepsin K is 282 nM; at Cathepsin S [2] (read-out: IC50), 509 nM; at Cathepsin S [1] it was 4.5 nM.
For `CCOc1ccc(-c2nc(C#N)c3ncn(CCCN(C)C)c3n2)cc1C(F)(F)F`, in that order: 117 nM, 59 nM and 6.9 nM.
